Mdm2-MdmX inh = disrupts the human Mdm2-MdmX interaction | inhibition, % at 8 µM | SaOS-2 split-luciferase Mdm2/MdmX complementation, luminescence | O15151+Q00987 | actives 3% (n = 330,000) | AID 485346;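 active = inhibition of at least 50% at 8 µM in the primary screen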
Target sequence (O15151 whole entry, looked up): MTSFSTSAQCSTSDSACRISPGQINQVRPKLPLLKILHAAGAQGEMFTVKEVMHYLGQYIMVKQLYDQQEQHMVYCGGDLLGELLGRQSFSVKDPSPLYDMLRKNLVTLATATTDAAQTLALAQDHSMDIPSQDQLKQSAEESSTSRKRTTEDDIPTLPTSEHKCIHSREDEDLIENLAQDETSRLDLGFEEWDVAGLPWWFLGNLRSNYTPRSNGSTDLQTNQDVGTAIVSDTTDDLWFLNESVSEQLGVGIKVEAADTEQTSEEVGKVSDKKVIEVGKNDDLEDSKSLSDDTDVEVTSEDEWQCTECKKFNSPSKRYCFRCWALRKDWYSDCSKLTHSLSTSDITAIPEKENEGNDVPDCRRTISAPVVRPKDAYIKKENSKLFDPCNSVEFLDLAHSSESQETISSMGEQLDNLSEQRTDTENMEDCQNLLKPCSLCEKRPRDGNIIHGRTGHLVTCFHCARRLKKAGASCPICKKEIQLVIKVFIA
Target sequence (Q00987 whole entry, looked up): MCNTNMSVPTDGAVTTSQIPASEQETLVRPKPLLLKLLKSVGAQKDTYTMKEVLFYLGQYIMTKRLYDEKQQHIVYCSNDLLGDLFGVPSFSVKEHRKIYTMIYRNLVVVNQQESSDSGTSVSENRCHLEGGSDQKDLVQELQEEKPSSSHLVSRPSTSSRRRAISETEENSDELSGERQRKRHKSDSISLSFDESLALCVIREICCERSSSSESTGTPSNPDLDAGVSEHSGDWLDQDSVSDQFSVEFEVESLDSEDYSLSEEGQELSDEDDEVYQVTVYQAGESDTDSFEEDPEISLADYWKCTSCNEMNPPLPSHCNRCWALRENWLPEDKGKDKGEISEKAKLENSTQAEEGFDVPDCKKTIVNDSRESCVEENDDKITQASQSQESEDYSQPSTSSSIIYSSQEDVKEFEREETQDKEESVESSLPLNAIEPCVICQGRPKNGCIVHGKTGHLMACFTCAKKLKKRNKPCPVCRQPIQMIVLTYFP
Beta apoptosis = beta cell apoptosis inhibition. protection from apoptosis, % (no concentration beside the values). AID 435005. INS-1E cytokine-induced death, ATP luminescence, 48 h; percent of positive-control rescue, neutral wells zero. actives 0.8% (n = 300,000);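 active = Every replicate reaches about 75%, or at least half do and their mean reaches it too, limit read from the data; inconclusive = At least half of replicates reach the limit but their mean does not; inactive = Under half of replicates reach the limit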;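 note: 0% = cytokine-treated negative control wells and 100% = positive control rescue; higher means more ATP so stronger rescue from cytokine killing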
CSC inhib = cancer stem cell inhibition; cancer stem cell-like cells viability, luminescence; actives 1.1% (n = 300,000); inhibition, % at 7.5 µM; AID 2717; in the data active = inhibition above about 75%; inconclusive = no clear call, values can overlap the other calls; tested in HMLE shEcad cells
XBP1 UPR activ = activators of adaptive arm of unfolded protein response (XBP1). CHO-XBP1 luciferase reporter, IRE1-XBP1 UPR activation, luminescence; percent of tunicamycin response, DMSO as zero. actives 0.33% (n = 330,000). AID 463104. activation, % at 20 µM;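 active = versus positive control, 20 µM dose yields 30% or more activation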;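 note: 100% = tunicamycin at 10 µg/mL and 0% = DMSO only wells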
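Material: CHO-XBP1 cells stably carrying IRE1-XBP1-driven luciferase reporter | Medium: F12 with 10% serum | Compound dosing: 20 µM single concentration, DMSO 1% | Incubation: Overnight seeding at 37 °C, 6 h compound treatment at 37 °C | Detection: Steady-Glo luminescence read | Read-out basis: % activation of reporter signal versus tunicamycin and DMSO controls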
T cruzi inh = blocks replication of Trypanosoma cruzi; T. cruzi beta-gal in NIH3T3, luminescence, 90 h; inhibition, % (test concentration not listed); actives 1.4% (n = 300,000); AID 1885;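 active = mean inhibition across valid replicates above about 55%, limit read from the data; inconclusive = mean below that limit but half or more replicates reach it; inactive = mean below it, under half of replicates reach it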;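 note: signal also drops with host cell toxicity which is not excluded here; 0% = plate median of DMSO wells and 100% = zero luminescence signal; higher percent means less beta-gal luminescence so fewer parasites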
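Read-out: Parasite load inhibition, % | Test system: Mouse NIH/3T3 fibroblasts infected with β-gal-expressing T. cruzi Tulahuen C4 | Amount: 5,000 cells/well | Medium: DMEM, 2% fetal bovine serum | Signal: GalScreen β-gal luminescence, detergent lysis, 60 min | Timing: 3 h attach, ≥90 h co-culture | Also added: Tulahuen C4 trypomastigotes, 5000/well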
UPR CHOP act = apoptotic UPR (CHOP) activation. actives 0.34% (n = 330,000). activation, % at 10 µM. CHO-CHOP luciferase reporter, luminescence; percent of tunicamycin response over DMSO baseline;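 active = at 10 µM dose, activation of 40% or more, normalized to positive control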;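 note: 100% = tunicamycin at 10 µg/mL and 0% = DMSO alone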
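measured by = luciferase luminescence | assay system = CHO-CHOP cells, stable luciferase reporter of PERK-eIF2a-CHOP signalling | amount = 500 reporter cells seeded per well | timing = 6 h compound exposure at 37 °C after overnight seeding | controls = positive tunicamycin 10 µg/mL, negative DMSO alone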
Mdm2 MdmX conf = human Mdm2/MdmX binding inhibition, confirmed; shares compounds with Mdm2-MdmX inh; luminescent assay; inhibition, % at 8 µM; actives 55% (n = 10,000); in the data active = inhibition above about 40%
FLuc counter = counter-screen for Mdm2/MdmX inhibitors: full-length luciferase | shares compounds with Mdm2-MdmX inh | SaOS-2 full-length luciferase counterscreen, luminescence | inhibition, % at 8 µM | actives 77% (n = 6,200);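 active = mean inhibition at 8 µM reaching about 37%, which flags the compound as non-specific, limit read from the data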;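 note: p53-null SaOS-2 cells with luciferase driven by a doxycycline-inducible promoter; compound on cells about two nights before reading with doxycycline added after day one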
* marks the source's active call; other numbers are inactive results; ? = inconclusive; . = no result given. Only some compounds are listed: those with a hit (about 5% of all), similar ones and a draw of the others.

SMILES	Mdm2-MdmX inh	Beta apoptosis	CSC inhib	XBP1 UPR activ	T cruzi inh	UPR CHOP act	Mdm2 MdmX conf	FLuc counter
CCCN(CCC)CCCNC(=O)c1cn(CC)c2ccc(S(=O)(=O)N3CCc4ccccc4C3)cc2c1=O	74.8*	4.4	0.7	2.5	27.5	2.0	36.2	63.3*
O=C(Nc1ccc(Oc2ncnc3cc(Cl)ccc23)nc1)c1cccs1	77.7*	54.0	0.1	7.4	1.1	1.6	72.6*	102.1*
C[C@]12c3[nH]c4ccc(Cl)cc4c3CCN1C(=O)[C@@H](CC(=O)NCC13CC4CC(CC(C4)C1)C3)C[C@@H]2C(=O)N1CCCCC1	73.7*	.	.	19.2	.	5.5	38.6	.
NC(=O)c1oc2ccccc2c1NC(=O)c1ccc([N+](=O)[O-])o1	64.9*	34.8	.	4.1	31.9	8.2	55.4*	31.8
COc1cc2c(cc1NC(=O)C(C)OC(=O)c1ccc(S(=O)(=O)Nc3ccccc3Cl)cc1)oc1ccccc12 (stereo not drawn)	31.9	14.6	17.1	0.2	-5.1	0.6	.	.
O=C(O)c1ccc(S(=O)(=O)N(Cc2ccccc2)C2CCCCC2)cc1	-38.1	-0.2	-1.3	-4.3	-12.2	-2.4	.	.
COc1ccccc1-n1c(-c2ccccc2)c[nH]c1=S	.	.	.	.	-8.6	.	.	.
Cc1ccccc1NC(=S)N/N=C1\CC(C)(C)Oc2ccc(O)cc21	51.0*	11.6	-10.7	1.2	-17.9	0.4	5.8	.
CC(=O)N1N=C(c2ccccc2)CC1c1cn(Cc2ccccc2)c2ccccc12 (stereo not drawn)	58.6*	9.0	52.5	-2.6	9.6	-0.2	50.9*	46.8*
C=CCC[C@H](Cc1ccc(F)cc1)C(=O)OC[C@H](Cc1c[nH]c2ccccc12)NC(=O)[C@@H](CC=C)CC(=O)N[C@H](CO)Cc1ccccc1	84.5*	5.8	64.0	-0.9	.	18.4	28.9	.
CC(C)(C)NC(=O)CN(C(=O)Cn1nnc(-c2ccc(Cl)cc2)n1)C1CCN(Cc2ccccc2)CC1	36.3	2.6	-2.2	-1.3	13.3	3.6	.	.
CCOc1cc(CNCc2ccccc2)ccc1OCc1ccc(Cl)cc1	55.0*	41.0	28.5	5.5	55.3*	2.5	22.2	.
C#CC[N+](C)(C)CCCCCCCCC	50.6*	-0.3	41.7	-2.8	4.5	1.6	49.2*	73.6*
Cc1coc(NC(=O)CSc2nc(-c3ccncc3)cc(C(F)(F)F)c2C#N)n1	52.4*	4.5	-22.6	3.8	-4.9	4.0	8.6	.
O=C1CCC(c2ccccc2)N1C(=O)c1cccnc1 (stereo not drawn)	-2.8	-4.0	.	0.8	-15.7	0.2	.	.
N#Cc1ccccc1/C=N/Nc1nc(-c2ccccc2)c2cc(Br)ccc2n1	55.0*	9.7	2.6	3.5	30.1	2.4	3.1	.
COc1ccc(Cc2nnc(NC(=O)c3cc(OC)cc(OC)c3)s2)cc1	52.0*	-8.2	58.1	-3.3	1.3	1.0	46.1*	86.1*
COc1ccc(-c2[nH]ncc2CN(Cc2nccn2C)C(C)C)c(F)c1	11.1	-2.0	-16.4	-1.2	8.2	-0.9	.	.
CC1CC2(C)Oc3ccccc3CC2C(C)C1CNCCCN(C)C (stereo not drawn)	96.7*	21.4	49.0	3.1	51.0	1.5	99.6*	55.0*
Cc1c(-c2cccc(Cl)c2)nc2ccccc2c1C(=O)OC/C(O)=C(\C#N)c1nc2ccccc2[nH]1	70.0*	97.2*	97.7*	15.7	41.7	0.4	11.2	.
CC(=O)OC[C@]12CC[C@H]3[C@@](C)(CC[C@H]4C(C)(C)CCC[C@]34C)[C@@H]1C[C@@H](C1=CC(=O)O[C@@H]1OC(C)=O)O2	100.5*	91.7*	125.5*	-9.9	.	-9.1	98.7*	2.2
COc1cc(C(=O)OCC(=O)c2cc(C)n(C)c2C)cc(NC(=O)c2ccco2)c1OC	74.4*	17.7	-5.5	14.0	-4.8	20.0	5.5	.
CC(Oc1ccccc1)C(=O)NC1=NCCS1 (stereo not drawn)	-40.7	-7.7	-0.4	-0.4	-12.9	0.2	.	.
CC1(c2nnc(Cc3ccccc3)o2)CC(c2cccnc2)=NO1 (stereo not drawn)	19.4	-7.4	-17.3	-1.1	-9.0	1.8	.	.
O=C(CN1C(=O)/C(=C/c2c(F)cccc2Cl)Oc2ccccc21)NCc1ccco1	63.7*	9.7	43.4	-1.6	21.2	1.0	48.8*	101.5*
SMILES	Mdm2-MdmX inh	Beta apoptosis	CSC inhib	XBP1 UPR activ	T cruzi inh	UPR CHOP act	Mdm2 MdmX conf	FLuc counter
Cc1cccc(C(=O)N/N=C2\CS(=O)(=O)N(C)c3ccsc32)c1	28.0	21.8	12.3	0.8	35.2	1.5	.	.
CCN1CCc2nc3ccccc3c(C(=O)Nc3ccc(C#N)cc3)c2C1	14.2	-4.6	-9.9	2.3	43.5	-0.2	.	.
COc1cccc(/C=C2/SC(=S)N(CCC(=O)N3CCOCC3)C2=O)c1	53.5*	-58.9	.	1.2	-23.0	5.1	15.4	.
COc1cccc(NC(=O)Nc2cc(C(=O)O)ccc2C)c1	-4.9	-6.7	-8.5	0.5	-3.6	-0.5	.	.
O=C(/C=C\Nc1ccc2c(c1)OCO2)c1ccccn1	72.2*	7.4	-13.8	-11.1	-1.4	-10.0	64.5*	38.9*
C/C(=N\NC(=O)c1ccc2c(c1)OCCO2)c1ccccc1	71.3*	-1.9	23.5	-11.5	-8.0	-9.3	-12.9	.
Cc1ccc(/C=N/NC(=O)NC23CC4CC(CC(C4)C2)C3)o1	-13.4	-3.4	-3.2	9.9	.	2.3	.	.
O=C(O)/C(=C\C(=O)c1ccccc1)Nc1ccccc1	16.0	-1.6	-18.2	0.2	-16.8	1.0	.	.
COC(=O)C1=C(C)NC(=S)NC1c1ccc(OCC(=O)N2CCCCC2)c(OC)c1 (stereo not drawn)	11.0	-1.2	-8.5	-0.9	-0.4	-2.1	.	.
Cc1ccc(-c2csc(NC(=O)C3=COCCO3)n2)cc1	-174.8	0.3	3.7	3.0	-6.3	7.7	.	.
CCOc1cc(/C=C/C(=O)Nc2ccc(C(=O)NCCN(CC)CC)cc2)ccc1OCC(C)C	94.3*	19.9	-10.9	0.1	51.0	0.3	28.1	.
O=C(N=Nc1c(O)[nH]c2ccccc12)c1cc(NS(=O)(=O)c2cccs2)cc(NS(=O)(=O)c2cccs2)c1	77.0*	-4.6	7.5	-2.1	3.7	0.0	30.8	79.9*
CCN1C(=O)[C@H]2[C@@H](c3ccc(-c4cccc(Cl)c4)c(OC)c3)N3CCC[C@@]3(C(=O)OC)[C@H]2C1=O	-11.9	1.0	.	-2.9	.	-1.1	.	.
O=C(c1ccco1)N1CCN(c2ncnc3sc4c(c23)CCC4)CC1	29.0	7.6	-3.5	-2.8	-5.4	-2.4	.	.
CC1CCN(CCCNC(=O)c2ccc3c(=O)n(Cc4ccc(Cl)cc4)c(=S)[nH]c3c2)CC1	88.1*	-6.3	88.0*	0.4	7.7	3.9	38.2	76.5*
CSc1ccc(CN(C)CC(=O)NC(C)c2ccccc2)cc1 (stereo not drawn)	-4.5	0.6	2.4	-4.8	21.6	-1.8	.	.
COc1ccccc1-c1cc(C(=O)N2CCOCC2)no1	1.1	3.6	-11.2	0.3	-4.3	7.7	.	.

Screening data as filed in PubChem.
